In brackets after ≈: the same amount, converted by molar mass.
Columns and labels:
[1] = Antibacterial activity against Enterobacter cloacae ATCC 13047 after 18 hrs; type: functional, Enterobacter cloacae subsp. cloacae; settings: ATCC 13047, 18 h
Outline: (§1)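 Broth microdilution in Nutrient Broth No. 2; stocks in ethanol diluted to 0.01–128 µg/ml (triclosan) or 0.25–256 µg/ml (glycosides). Overnight 37 °C NB2 cultures diluted 1 in 10^4 in saline and added to the dilutions. Incubation at 37 °C with agitation, OD read every 15 min; MIC is the lowest concentration preventing any OD rise after 18 h.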

[2] = tested on: Salmonella enteritidis; experiment: Antibacterial activity against Salmonella enterica subspecies enterica serotype Enteritidis 13076 after 18 hrs; type: functional, Salmonella enterica subsp. enterica serovar Enteritidis; settings: Salmonella enterica, 13076, 18 h; outline: as §1
[3] = tested on: Proteus mirabilis; experiment: Antibacterial activity against Proteus mirabilis ATCC 12453 after 18 hrs; type: functional; settings: ATCC 12453, 18 h; outline: as §1
[4] = tested on: Staphylococcus epidermidis; experiment: Antibacterial activity against Staphylococcus epidermidis ATCC 14990 after 18 hrs; type: functional; settings: ATCC 14990, 18 h; outline: as §1
[5] = tested on: Escherichia coli; experiment: Antibacterial activity against Escherichia coli ATCC 8739 after 18 hrs; type: functional; settings: ATCC 8739, 18 h; outline: as §1
[6] = Antibacterial activity against Salmonella enterica subspecies enterica serotype Poona NCTC 4840 after 18 hrs; type: functional, Salmonella enterica subsp. enterica serovar Poona; settings: NCTC 4840, 18 h; outline: as §1
[7] = tested on: Escherichia coli; experiment: Antibacterial activity against Escherichia coli ATCC 25922 after 18 hrs; type: functional; settings: ATCC 25922, 18 h; outline: as §1
[8] = tested on: Hafnia alvei; experiment: Antibacterial activity against Hafnia alvei 13337 after 18 hrs; type: functional; settings: Hafnia alvei, 13337, 18 h; outline: as §1
[9] = tested on: Staphylococcus aureus; experiment: Antibacterial activity against Staphylococcus aureus ATCC 6538 after 18 hrs; type: functional; settings: ATCC 6538, 18 h; outline: as §1
[10] = tested on: Streptococcus pneumoniae; experiment: Antibacterial activity against Streptococcus pneumoniae 6305 after 18 hrs; type: functional; settings: Streptococcus pneumoniae, 6305, 18 h
Outline: (§2)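 Broth microdilution in Nutrient Broth No. 2. Ethanol stocks were diluted in broth to 0.01–128 µg/ml for triclosan and 0.25–256 µg/ml for glycosides. Overnight 37°C NB2 cultures were diluted 1 in 10^4 in saline and added to the wells. Plates were incubated at 37°C with OD read every 15 min after agitation. MIC was the lowest concentration giving no OD increase at 18 h.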

[11] = tested on: Staphylococcus aureus; experiment: Antibacterial activity against Staphylococcus aureus OCC 106 after 18 hrs; type: functional; settings: OCC 106, 18 h; outline: as §1
[12] = tested on: Serratia marcescens; experiment: Antibacterial activity against Serratia marcescens OCC 217 after 18 hrs; type: functional; settings: OCC 217, 18 h; outline: as §1
[13] = tested on: Aeromonas hydrophila; experiment: Antibacterial activity against Aeromonas hydrophila OCC 778 after 18 hrs; type: functional; settings: OCC 778, 18 h; outline: as §1
[14] = tested on: Streptococcus viridans; experiment: Antibacterial activity against Streptococcus viridans OCC 234 after 18 hrs; type: functional; settings: OCC 234, 18 h; outline: as §2
[15] = tested on: Escherichia coli; experiment: Antibacterial activity against Escherichia coli OCC 122 after 18 hrs; type: functional; settings: OCC 122, 18 h; outline: as §1
[16] = tested on: Proteus vulgaris; experiment: Antibacterial activity against Proteus vulgaris OCC 195 after 18 hrs; type: functional; settings: OCC 195, 18 h; outline: as §1
[17] = tested on: Klebsiella aerogenes; experiment: Antibacterial activity against Enterobacter aerogenes ATCC 13048 after 18 hrs; type: functional; settings: ATCC 13048, 18 h; outline: as §1
[18] = tested on: Staphylococcus aureus; experiment: Antibacterial activity against Staphylococcus aureus OCC 104 after 18 hrs; type: functional; settings: OCC 104, 18 h; outline: as §1
[19] = tested on: Staphylococcus aureus; experiment: Antibacterial activity against Staphylococcus aureus ATCC 6538P after 18 hrs; type: functional; outline: as §1
[20] = Antibacterial activity against Salmonella enterica subspecies enterica serotype Dublin OCC 627 after 18 hrs; type: functional, Salmonella enterica subsp. enterica serovar Dublin; settings: OCC 627, 18 h; outline: as §1
[21] = tested on: Staphylococcus aureus; experiment: Antibacterial activity against Staphylococcus aureus NCTC 13758 after 18 hrs; type: functional; settings: NCTC 13758, 18 h; outline: as §1
[22] = tested on: Staphylococcus epidermidis; experiment: Antibacterial activity against Staphylococcus epidermidis 155 after 18 hrs; type: functional; settings: Staphylococcus epidermidis, 155, 18 h; outline: as §1
[23] = tested on: Staphylococcus aureus; experiment: Antibacterial activity against Staphylococcus aureus ATCC 25923 after 18 hrs; type: functional; settings: ATCC 25923, 18 h; outline: as §1
[24] = tested on: Escherichia coli; experiment: Antibacterial activity against Escherichia coli ATCC 35218 after 18 hrs; type: functional; settings: ATCC 35218, 18 h; outline: as §1
[25] = tested on: Klebsiella pneumoniae; experiment: Antibacterial activity against Klebsiella pneumoniae ATCC 13883 after 18 hrs; type: functional; settings: ATCC 13883, 18 h; outline: as §1
[26] = tested on: Enterococcus faecalis; experiment: Antibacterial activity against Enterococcus faecalis ATCC 33186 after 18 hrs; type: functional; settings: ATCC 33186, 18 h; outline: as §1
[27] = Antibacterial activity against Salmonella enterica subspecies enterica serotype Infantis OCC 2133 after 18 hrs; type: functional, Salmonella enterica subsp. enterica serovar Infantis; settings: OCC 2133, 18 h; outline: as §1
[28] = tested on: Escherichia coli; experiment: Antibacterial activity against Escherichia coli 700728 after 18 hrs; type: functional; settings: Escherichia coli, 700728, 18 h; outline: as §1
[29] = tested on: Staphylococcus epidermidis; experiment: Antibacterial activity against Staphylococcus epidermidis ATCC 12228 after 18 hrs; type: functional; settings: ATCC 12228, 18 h; outline: as §1

Molecule `Oc1cc(Cl)ccc1Oc1ccc(Cl)cc1Cl` [TRICLOSAN] has an MIC [1] of 0.5 µg/mL (≈ 1.73 µM), an MIC [2] of 0.5 to 1 µg/mL (≈ 1.73 to 3.45 µM) and an MIC [3] of 0.5 µg/mL (≈ 1.73 µM). It also gave an MIC [4] of 0.01 µg/mL (≈ 0.0345 µM), an MIC [5] of 0.1 to 0.5 µg/mL (≈ 0.345 to 1.73 µM) and an MIC [6] of 0.5 to 1 µg/mL (≈ 1.73 to 3.45 µM). It also gave an MIC [7] of 0.1 to 0.5 µg/mL (≈ 0.345 to 1.73 µM), an MIC [8] of 0.1 µg/mL (≈ 0.345 µM) and an MIC [9] of 0.01 µg/mL (≈ 0.0345 µM). The MIC [10] was 1 µg/mL (≈ 3.45 µM), the MIC [11] was 0.01 µg/mL (≈ 0.0345 µM) and the MIC [12] was 64 µg/mL (≈ 221 µM). For the same molecule, the MIC [13] was 8 µg/mL (≈ 27.6 µM), the MIC [14] was 4 µg/mL (≈ 13.8 µM) and the MIC [15] was 0.1 to 0.5 µg/mL (≈ 0.345 to 1.73 µM). For the same molecule, the MIC [16] was 0.5 µg/mL (≈ 1.73 µM), the MIC [17] was 0.5 µg/mL (≈ 1.73 µM) and the MIC [18] was 0.01 µg/mL (≈ 0.0345 µM). It also gave an MIC [19] of 0.01 µg/mL (≈ 0.0345 µM), an MIC [20] of 0.5 to 1 µg/mL (≈ 1.73 to 3.45 µM) and an MIC [21] of 0.01 µg/mL (≈ 0.0345 µM). It also gave an MIC [22] of 0.01 µg/mL (≈ 0.0345 µM), an MIC [23] of 0.01 µg/mL (≈ 0.0345 µM) and an MIC [24] of 0.1 to 0.5 µg/mL (≈ 0.345 to 1.73 µM). The MIC [25] was 0.1 µg/mL (≈ 0.345 µM), the MIC [26] was 8 µg/mL (≈ 27.6 µM) and the MIC [27] was 0.5 to 1 µg/mL (≈ 1.73 to 3.45 µM). For the same molecule, the MIC [28] was 0.1 to 0.5 µg/mL (≈ 0.345 to 1.73 µM) and the MIC [29] was 0.01 µg/mL (≈ 0.0345 µM).

From ChEMBL document CHEMBL4325893, “Synthesis and antibacterial profiles of targeted triclosan derivatives” (2019)
